Results from ChEMBL document CHEMBL1156386, “New cytotoxic butanolides from Litsea acutivena” (2001).
≈ marks a conversion by molar mass, not a printed value.

Tests used:
Type in all cases: functional
HT-29 = test: Cytotoxicity against human HT-29 cells after 6 days by MTT assay; settings: HT-29, 144 h, read-out: ED50 (the source's name)
Outline: (§1)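 A549 grown in EMEM with Earle's salts, 0.1 mM nonessential amino acids and 10% heat-inactivated FCS; HT-29 in RPMI 1640 with 10% heat-inactivated FCS; 37 °C, 5% CO2. Seeded 1000 cells/well. Eight concentrations spanning a 128-fold range, triplicate. After 6 days, MTT (1 mg/mL) added for 5 h, formazan dissolved in DMSO, A540. ED50 = 50% absorbance reduction versus untreated cells.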

P388 = test: Cytotoxicity against mouse P388 cells after 3 days by MTT assay; settings: P388, 72 h, read-out: ED50 (the source's name)
Outline: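 P-388 cells in Fisher's medium with 10% heat-inactivated FCS at 37 °C, 5% CO2. Cultures set up at 1500 cells/well in 200 µL. Compounds added at eight concentrations in triplicate. After 3 days, cells counted by MTT: formazan dissolved in DMSO, absorbance at 540 nm. ED50 = concentration giving 50% absorbance reduction versus untreated cells.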

A549 = test: Cytotoxicity against human A549 cells after 6 days by MTT assay; settings: A549, 144 h, read-out: ED50 (the source's name); outline: as §1

SMILES: C=Cc1cc(OC)c2oc(-c3ccc(O)c(OC)c3)cc2c1 [DEHYDROXYMETHYLAILANTHOIDOL]
- EC50 (HT-29): > 50 µg/mL
- EC50 (P388): > 50 µg/mL
- EC50 (A549): > 50 µg/mL

SMILES: C=C1OC(=O)/C(=C\CCCCCCCCCCC)[C@@H]1O [ISOLICOMOLIDE D]
- EC50 (HT-29): 2.11 µg/mL (≈ 7.52 µM)
- EC50 (P388): 2.97 µg/mL (≈ 10.6 µM)
- EC50 (A549): 2.9 µg/mL (≈ 10.3 µM)

SMILES: CCCCCCCCC/C=C1/C(=O)O[C@@](C)(OC)[C@H]1O [LITSEAKOLIDE D]
- EC50 (HT-29): 2 µg/mL (≈ 7.03 µM)
- EC50 (P388): 1.73 µg/mL (≈ 6.08 µM)
- EC50 (A549): 2.85 µg/mL (≈ 10 µM)

SMILES: CCCCCCCCC/C=C1\C(=O)O[C@@](C)(OC)[C@H]1O [LITSEAKOLIDE E]
- EC50 (HT-29): 3.69 µg/mL (≈ 13 µM)
- EC50 (P388): 2.94 µg/mL (≈ 10.3 µM)
- EC50 (A549): 4.89 µg/mL (≈ 17.2 µM)

SMILES: CCCCCCCCC/C=C1/C(=O)O[C@@](C)(OC)[C@@H]1O [LITSEAKOLIDE F]
- EC50 (HT-29): 4.39 µg/mL (≈ 15.4 µM)
- EC50 (P388): 2.04 µg/mL (≈ 7.17 µM)
- EC50 (A549): 2.01 µg/mL (≈ 7.07 µM)

SMILES: CCCCCCCCC/C=C1\C(=O)O[C@@](C)(OC)[C@@H]1O [LITSEAKOLIDE G]
- EC50 (HT-29): 2.73 µg/mL (≈ 9.6 µM)
- EC50 (P388): 0.97 µg/mL (≈ 3.41 µM)
- EC50 (A549): 1.94 µg/mL (≈ 6.82 µM)

SMILES: CO[C@H](C(=O)[C@@H](O)[C@@H](C)O)[C@@H]1Cc2cc3cc(O[C@H]4C[C@@H](O[C@@H]5C[C@@H](O)[C@H](O)[C@@H](C)O5)[C@H](O)[C@@H](C)O4)c(C)c(O)c3c(O)c2C(=O)[C@H]1O[C@H]1C[C@@H](O[C@@H]2C[C@@H](O)[C@@H](O[C@@H]3C[C@](C)(O)[C@H](O)[C@@H](C)O3)[C@@H](C)O2)[C@H](O)[C@@H](C)O1 [PLICAMYCIN]
- EC50 (HT-29): 0.08 µg/mL (≈ 0.0737 µM)
- EC50 (P388): 0.06 µg/mL (≈ 0.0553 µM)
- EC50 (A549): 0.07 µg/mL (≈ 0.0645 µM)
